Results from paper PMC5598522 (Toxicology Reports, 2014).
Marks after values point to notes of the source that are not given here.

Tests used:
Plasma exposure = assay type: in vivo, rat; settings: carcinogenicity bioassay, Ticagrelor 180 mg/kg/day
Wistar rats = assay: Tumor findings in rat 2-year carcinogenicity bioassay; assay type: in vivo; settings: female rats, 2 years
Procedure, shortened: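 Wistar Han rats, 50 per sex per group (100 control females), started at seven weeks old and gavaged daily for 2 years at 0, 20, 60 or 180 mg/kg/day (females) in 1% carboxymethylcellulose/0.1% polysorbate 80. Full tissue list was paraffin-embedded, H&E-stained, examined microscopically and peer reviewed. Histology analysed by two-tailed Fisher's exact test; tumours by multiple testing at 5% significance.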

[1] = Body weight and food consumption in rat 2 year carcinogenicity study; assay type: in vivo
Procedure, shortened: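 Seven-week-old Wistar Han rats, 50 per sex per group, gavaged daily for 2 years with 0, 20, 60 or 180 (female)/120 (male) mg/kg/day. Vehicle was 1% carboxymethylcellulose with 0.1% polysorbate 80 (w/v) at 5 mL/kg. Body weights taken pretreatment, daily to Week 13, then weekly. Analysis by Hartley's jackknifed F-max test and Fisher's F-protected t-test.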

[2] = tested on: TA1535 TA100 TA102 TA98 TA1537; assay: Ames in vitro assay; assay type: cell-based, Salmonella
Procedure, shortened: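 Genotoxicity screens. Ames: Salmonella strains exposed to 3–3000 μg/plate with and without metabolic activation; read-out was reverse-mutation frequency. Mouse lymphoma: L5178Y/TK+ cells treated for 4 h with S9 (15.7–41.8 μg/mL), for 4 h without S9 (5.23–15.7 μg/mL), and for 24 h without S9; read-out was clone number. Micronucleus: male and female Alderly Park rats given 2000 mg/kg; micronuclei scored 24 or 48 h post-dose.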

[3] = Exposure in rat micronucleus in vivo assay; settings: Alderly Park (Wistar derived), 2000 mg/kg
dopamine D1 receptor = dopamine D1 receptor (Homo sapiens, UniProt P21728); assay: Dopamine D1 receptor radioligand binding; settings: 10 μM, [3H] SCH-23390, human recombinant CHO cells
Procedure, shortened: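 Human recombinant receptors expressed in CHO cells (D1, D2L) or CHO-K1 cells (D4.2) were used in radioligand binding assays with [3H]SCH-23390 (D1), [3H]spiperone (D2L) or [3H]dopamine (D4.2). The test compound or its metabolite was tested at a single concentration of 10 μM. Results are expressed as percent inhibition of specific binding.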

[4] = biological target: human dopamine transporter (Homo sapiens, UniProt Q01959); assay: Dopamine transporter radioligand binding
Procedure, shortened: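 Radioligand displacement of RTI-55 from human dopamine transporter expressed in recombinant CHO-K1 cells. Screened first at 10 μM as percent inhibition of specific binding. Then tested at 10 ascending concentrations in half-log steps. IC50 and Hill coefficient from non-linear least-squares regression; Ki by Cheng–Prusoff; four repeats. IC50 then compared with free systemic Cmax.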

[5] = Rat free systemic exposure in carcinogenicity study; assay type: in vivo
Procedure, shortened: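 Satellite carcinogenicity rats (10 per sex per dose) dosed orally at 20, 60 or 180/120 mg/kg/day. Heparinised blood taken on Days 1 and 3 and in Weeks 26 and 52, at 2–24 h post-dose (3 rats per sex per time point). Analysed by protein precipitation and LC-MS/MS.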

[6] = Human free systemic Cmax in clinical studies; assay type: in vivo; settings: based on 99.2% protein binding
[7] = tested on: estradiol-induced prolactin release; assay: Ovariectomized rat estradiol-induced prolactin release; assay type: in vivo; settings: ovariectomized female rats, 180 mg/kg/day
Procedure, shortened: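 Female Han Wistar rats (350–375 g) were ovariectomized and given jugular and femoral vein catheters, then recovered 7–14 days. Test compound (180 mg/kg/day) or vehicle (1% sodium CMC in 0.1% polysorbate 80) was given orally for 4 days (n = 10/group). On Day 4, estradiol (2 μg/rat) was given IV 1 h post-dose. Remote femoral blood was sampled to 5 h. Plasma prolactin was measured by ELISA. Baseline-subtracted AUC was log-transformed and compared by t-test.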

[8] = Plasma exposure in ovariectomized rat study; assay type: in vivo; settings: Ticagrelor 180 mg/kg/day, Day 1, 5 h post dose
Procedure, shortened: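 Female Han Wistar rats (350–375 g) ovariectomized and fitted with jugular and femoral vein catheters, then housed tethered at 23 ± 1 °C. Dosed orally at 180 mg/kg/day in 1% sodium carboxymethylcellulose/0.1% polysorbate 80, n = 10 per group. On Day 1, 0.5 mL blood taken 5 h post-dose into lithium heparin; exposure measured by protein precipitation and LC-MS/MS.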

platelet aggregation = settings: humans, 100 mg b.i.d., at 4, 12 and 24 h; cited from earlier work

Sequence of human dopamine transporter (Q01959 whole entry): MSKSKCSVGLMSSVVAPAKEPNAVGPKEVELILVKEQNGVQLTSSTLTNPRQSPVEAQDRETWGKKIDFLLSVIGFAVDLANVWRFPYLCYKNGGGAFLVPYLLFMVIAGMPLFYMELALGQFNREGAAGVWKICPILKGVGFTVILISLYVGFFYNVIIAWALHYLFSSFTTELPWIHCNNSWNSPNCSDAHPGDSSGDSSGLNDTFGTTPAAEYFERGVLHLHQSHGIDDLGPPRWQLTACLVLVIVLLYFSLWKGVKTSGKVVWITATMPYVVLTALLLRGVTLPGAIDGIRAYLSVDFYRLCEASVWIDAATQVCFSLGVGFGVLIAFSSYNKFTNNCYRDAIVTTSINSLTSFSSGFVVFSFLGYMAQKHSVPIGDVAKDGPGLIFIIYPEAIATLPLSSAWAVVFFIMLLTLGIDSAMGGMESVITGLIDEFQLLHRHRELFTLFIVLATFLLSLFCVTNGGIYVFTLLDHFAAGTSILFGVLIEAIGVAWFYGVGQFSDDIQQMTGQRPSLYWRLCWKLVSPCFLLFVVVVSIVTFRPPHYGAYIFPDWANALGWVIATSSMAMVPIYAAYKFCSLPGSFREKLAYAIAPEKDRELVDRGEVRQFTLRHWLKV
Sequence of dopamine D1 receptor (P21728 whole entry): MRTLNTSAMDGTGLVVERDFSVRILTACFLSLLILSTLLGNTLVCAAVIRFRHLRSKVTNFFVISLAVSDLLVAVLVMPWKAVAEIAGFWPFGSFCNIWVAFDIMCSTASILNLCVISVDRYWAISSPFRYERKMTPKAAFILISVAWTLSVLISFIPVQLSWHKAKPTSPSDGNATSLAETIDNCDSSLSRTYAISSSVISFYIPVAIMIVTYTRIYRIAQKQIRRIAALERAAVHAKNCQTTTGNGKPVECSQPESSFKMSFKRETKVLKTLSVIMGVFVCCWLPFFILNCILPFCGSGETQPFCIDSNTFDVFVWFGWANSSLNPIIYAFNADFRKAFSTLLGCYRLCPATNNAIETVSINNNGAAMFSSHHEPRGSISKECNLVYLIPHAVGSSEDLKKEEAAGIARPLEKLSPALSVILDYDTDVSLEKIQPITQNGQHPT

CCCSc1nc(N[C@@H]2C[C@H]2c2ccc(F)c(F)c2)c2nnn([C@@H]3C[C@H](OCCO)[C@@H](O)[C@H]3O)c2n1 [Ticagrelor]
Plasma exposure (mean ± SD) (Plasma exposure; Day 1, 5 h post dose): 35.9 ± 17.9 µM | Plasma exposure (mean ± SD) (Plasma exposure; Week 26, 5 h post dose): 37.9 ± 10.5 µM | Mammary fibroadenoma incidence (Wistar rats; 20 mg/kg/day): 22 percentage | Pituitary hyperplasia and adenoma incidence (Wistar rats; 20 mg/kg/day): 64 percentage | Uterine adenocarcinoma incidence (Wistar rats; 20 mg/kg/day): 10 percentage | Uterine adenosquamous carcinoma incidence (Wistar rats; 20 mg/kg/day): 0 percentage | Uterine squamous cell carcinoma incidence (Wistar rats; 20 mg/kg/day): 0 percentage | Mammary fibroadenoma incidence (Wistar rats; 60 mg/kg/day): 16 percentage | Pituitary anterior lobe adenoma in decedent rats (Wistar rats; 60 mg/kg/day): 53 percentage | Pituitary hyperplasia and adenoma incidence (Wistar rats; 60 mg/kg/day): 73 percentage | Uterine adenocarcinoma incidence (Wistar rats; 60 mg/kg/day): 12 percentage | Uterine adenosquamous carcinoma incidence (Wistar rats; 60 mg/kg/day): 2 percentage | Uterine squamous cell carcinoma incidence (Wistar rats; 60 mg/kg/day): 0 percentage | Mammary fibroadenoma incidence (Wistar rats; 180 mg/kg/day): 2 ^* percentage | Pituitary anterior lobe adenoma in decedent rats (Wistar rats; 180 mg/kg/day): 35 ^* percentage | Pituitary hyperplasia and adenoma incidence (Wistar rats; 180 mg/kg/day): 50 ^* percentage | Uterine adenocarcinoma incidence (Wistar rats; 180 mg/kg/day): 42 ^*** percentage | Uterine adenosquamous carcinoma incidence (Wistar rats; 180 mg/kg/day): 4 percentage | Uterine squamous cell carcinoma incidence (Wistar rats; 180 mg/kg/day): 2 percentage | Body weight lower than the control group by the end of study ([1]; female rats, 180 mg/kg/day): approximately 20% | Food consumption ([1]; female rats, 180 mg/kg/day): significantly decreased food consumption in 10 out of the last 14 measurements | Food consumption ([1]; male rats): no consistent food consumption differences | Body weight difference from the control group at the end of the study ([1]; male rats, high dose group (120 mg/kg/day)): ≤ 10% | Ames in vitro assay: Conclusion [2]: Negative | Ames in vitro assay: Results ([2]; 3–3000 μg/plate, with or without metabolic activation): No increased frequency of reverse mutations with or without metabolic activation | AUC ([3]; female): 1140 to 1360 µg·h/mL | Cmax ([3]; female): 45000 to 53000 ng/mL | AUC ([3]; male): 794 to 1240 µg·h/mL | Inhibition of radioligand binding at the D1 receptor (dopamine D1 receptor): neither Ticagrelor nor metabolite caused inhibition | Inhibition of the dopamine transporter at free systemic Cmax levels ([4]; at human free systemic Cmax): minimal inhibition | Inhibition of the dopamine transporter at free systemic Cmax levels ([4]; at rat free systemic Cmax): > 50% | Rat free systemic exposure maximal concentration (Cmax) ([5]; high dose group, based on 99.0% protein binding): 502 nM | Rat free systemic exposure Cmax ([5]; low dose group): 43 nM | Rat free systemic exposure Cmax ([5]; mid dose group): 157 nM | Human free systemic Cmax [6]: 12 nM | Effect on estradiol-induced prolactin release [7]: all but completely blocked the estradiol-induced prolactin release | Plasma exposure (mean ± SD) [8]: 33.2 ± 10.6 µM | Inhibition of platelet aggregation (platelet aggregation): greater than 90%
